From article PMC9091711 (RSC Advances, 2018)

What was measured:
[1] = system: Jurkat cells; test: Annexin V-FITC/PI apoptosis assay by flow cytometry; assay type: cell-based, human; details: 24 h, 4a at IC50 concentration
[2] = system: caspase-3; test: Active caspase-3 expression by flow cytometry; assay type: cell-based, human; details: Jurkat cells, 24 h, 4a at IC50 concentration
How it was run: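 Jurkat cells were seeded at 1 × 10^6 cells per well and left 12 h, then exposed to the test compound for 24 h. Cells were harvested, fixed in 70% ice-cold ethanol at −20 °C for 30 min, and washed twice with PBS. They were stained with FITC anti-active caspase-3 antibody for 60 min at room temperature in the dark, washed, resuspended in PBS and analysed by flow cytometry.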

[3] = cited from earlier work

Row | SMILES | Apoptotic dying cells (M2, Annexin-V-FITC fluorescence intensity) [1] [%] | Cells in late stage apoptosis ([1]; Annexin V-FITC/PI) [%] | Active caspase-3 expression (M2, apoptotic cells) [2] [%] | Stability in solution [3]
1 | CC[C@@]1(O)C(=O)OCc2c1cc1n(c2=O)Cc2cc3ccccc3nc2-1 [CPT, camptothecin] | 68 | 14 | > 54 | –
2 | CC(C)(C)C[C@@H]1N[C@@H](C(=O)N[C@H]2CC[C@H](O)CC2)[C@H](c2cccc(Cl)c2F)[C@]12C(=O)Nc1cc(Cl)ccc12 [MI-773] | – | – | – | low stability in solution
